ChEMBL document CHEMBL5325511, “Discovery of N-(4-(Aminomethyl)phenyl)-5-methylpyrimidin-2-amine Derivatives as Potent and Selective JAK2 Inhibitors” (ACS Med Chem Lett, 2023)
Activity calls are given as the source filed them. The calls are words filed in the database; no cut-off is given here.

Key:
BaF3 [1] = assay: Inhibition of JAK2/STAT signaling pathway in mouse BaF3 cells harbouring JAK2 V617F mutant assessed as reduction in STAT3 phosphorylation by Western blot analysis; assay type: cell-based; details: dose 10-1000 nM
Summary of the method: (§1)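 Ba/F3 JAK2V617F cells treated with compound at increasing concentrations. Phosphorylation levels of JAK2, STAT3, STAT5 and AKT assessed by Western blot.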

[2] = molecular target: Tyrosine-protein kinase Lyn (Homo sapiens) (UniProt P07948); assay: Inhibition of LYN (unknown origin)
Sequence of Tyrosine-protein kinase Lyn (Homo sapiens) (P07948 2-512 limits assumed): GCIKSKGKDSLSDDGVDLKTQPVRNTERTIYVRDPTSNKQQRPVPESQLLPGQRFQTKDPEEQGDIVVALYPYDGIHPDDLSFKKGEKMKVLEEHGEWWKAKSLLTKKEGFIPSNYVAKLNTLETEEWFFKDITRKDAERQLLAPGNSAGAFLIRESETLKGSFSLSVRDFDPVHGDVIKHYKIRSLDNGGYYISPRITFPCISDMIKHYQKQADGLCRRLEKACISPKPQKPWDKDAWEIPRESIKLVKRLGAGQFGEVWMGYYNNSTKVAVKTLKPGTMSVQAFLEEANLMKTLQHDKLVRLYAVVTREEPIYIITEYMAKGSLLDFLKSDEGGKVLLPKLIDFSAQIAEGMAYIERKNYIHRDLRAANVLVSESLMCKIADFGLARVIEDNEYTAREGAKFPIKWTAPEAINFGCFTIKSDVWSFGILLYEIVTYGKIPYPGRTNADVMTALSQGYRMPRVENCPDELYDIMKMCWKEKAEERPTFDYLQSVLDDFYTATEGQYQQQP
Summary of the method: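 Kinase panel profiling (KinaseProfile, run by an outside contractor). The inhibitor was tested at 1 μM in duplicate against DMSO control. The value is % control, the percentage of kinase activity remaining.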

[3] = molecular target: T1, Tyrosine-protein kinase JAK3 (Homo sapiens, UniProt P52333); assay: Inhibition of JAK3 (unknown origin) in presence of Mg/ATP mixture by [gamma p33]-ATP based radiometric assay
T1 sequence (P52333 whole entry): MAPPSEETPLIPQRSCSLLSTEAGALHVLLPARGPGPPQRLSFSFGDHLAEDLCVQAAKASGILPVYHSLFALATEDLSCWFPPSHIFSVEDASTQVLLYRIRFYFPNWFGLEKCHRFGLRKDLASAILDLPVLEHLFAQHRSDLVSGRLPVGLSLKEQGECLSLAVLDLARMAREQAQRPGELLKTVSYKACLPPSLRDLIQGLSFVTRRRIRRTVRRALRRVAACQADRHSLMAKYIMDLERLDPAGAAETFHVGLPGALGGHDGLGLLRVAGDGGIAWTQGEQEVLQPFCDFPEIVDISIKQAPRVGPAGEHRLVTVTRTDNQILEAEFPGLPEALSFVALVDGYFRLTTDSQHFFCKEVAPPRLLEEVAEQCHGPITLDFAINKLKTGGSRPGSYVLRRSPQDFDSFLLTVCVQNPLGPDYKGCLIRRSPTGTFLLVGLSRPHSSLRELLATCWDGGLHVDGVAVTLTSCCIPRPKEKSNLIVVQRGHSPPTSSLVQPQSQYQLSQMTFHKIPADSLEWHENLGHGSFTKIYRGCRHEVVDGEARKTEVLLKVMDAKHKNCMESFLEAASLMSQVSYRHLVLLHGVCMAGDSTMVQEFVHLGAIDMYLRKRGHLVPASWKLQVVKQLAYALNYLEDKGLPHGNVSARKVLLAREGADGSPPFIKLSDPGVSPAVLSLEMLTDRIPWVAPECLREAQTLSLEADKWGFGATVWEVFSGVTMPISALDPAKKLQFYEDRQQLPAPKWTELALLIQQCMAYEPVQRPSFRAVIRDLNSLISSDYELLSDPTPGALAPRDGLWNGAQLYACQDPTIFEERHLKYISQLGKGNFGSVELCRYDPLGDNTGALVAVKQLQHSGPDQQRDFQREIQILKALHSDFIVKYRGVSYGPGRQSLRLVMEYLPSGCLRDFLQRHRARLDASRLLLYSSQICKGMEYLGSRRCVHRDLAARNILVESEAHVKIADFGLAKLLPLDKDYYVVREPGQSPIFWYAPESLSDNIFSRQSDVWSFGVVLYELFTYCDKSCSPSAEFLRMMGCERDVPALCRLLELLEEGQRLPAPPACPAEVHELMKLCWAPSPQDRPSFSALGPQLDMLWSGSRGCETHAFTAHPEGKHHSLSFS

[4] = molecular target: Tyrosine-protein kinase JAK1 (Homo sapiens, UniProt P23458); assay: Inhibition of JAK1 (unknown origin) in presence of Mg/ATP mixture by [gamma p33]-ATP based radiometric assay
Sequence of Tyrosine-protein kinase JAK1 (P23458 whole entry): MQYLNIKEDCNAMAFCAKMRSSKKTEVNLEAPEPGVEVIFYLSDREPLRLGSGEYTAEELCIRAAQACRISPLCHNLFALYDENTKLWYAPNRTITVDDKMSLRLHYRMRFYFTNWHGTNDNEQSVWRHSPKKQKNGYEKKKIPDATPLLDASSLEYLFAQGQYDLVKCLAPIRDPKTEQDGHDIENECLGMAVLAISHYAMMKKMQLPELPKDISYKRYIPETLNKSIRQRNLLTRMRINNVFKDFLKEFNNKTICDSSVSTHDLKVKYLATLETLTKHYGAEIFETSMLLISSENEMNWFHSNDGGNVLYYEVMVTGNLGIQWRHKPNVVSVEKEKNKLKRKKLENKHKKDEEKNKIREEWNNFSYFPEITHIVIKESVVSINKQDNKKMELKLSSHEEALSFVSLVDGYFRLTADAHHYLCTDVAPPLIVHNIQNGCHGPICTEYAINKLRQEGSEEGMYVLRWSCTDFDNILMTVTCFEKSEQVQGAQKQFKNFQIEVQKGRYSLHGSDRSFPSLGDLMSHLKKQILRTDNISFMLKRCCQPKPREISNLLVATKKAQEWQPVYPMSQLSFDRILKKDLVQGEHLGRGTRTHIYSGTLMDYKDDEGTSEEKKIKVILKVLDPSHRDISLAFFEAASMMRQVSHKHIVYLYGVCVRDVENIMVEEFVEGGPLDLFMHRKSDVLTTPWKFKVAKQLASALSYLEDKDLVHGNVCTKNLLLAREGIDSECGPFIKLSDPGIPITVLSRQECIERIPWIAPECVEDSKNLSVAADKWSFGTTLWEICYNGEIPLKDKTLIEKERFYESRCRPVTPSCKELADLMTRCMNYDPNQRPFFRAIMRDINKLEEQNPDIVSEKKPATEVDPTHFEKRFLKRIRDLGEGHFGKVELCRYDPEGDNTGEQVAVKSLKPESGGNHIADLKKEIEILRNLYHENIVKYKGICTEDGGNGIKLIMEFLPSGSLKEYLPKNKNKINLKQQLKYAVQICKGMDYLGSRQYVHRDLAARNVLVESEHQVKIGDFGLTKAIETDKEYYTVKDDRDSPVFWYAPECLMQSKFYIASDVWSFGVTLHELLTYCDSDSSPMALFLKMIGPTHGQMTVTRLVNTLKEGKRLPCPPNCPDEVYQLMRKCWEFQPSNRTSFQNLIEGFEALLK
Summary of the method: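 IC50 values determined by Eurofins Discovery.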

[5] = Cmax in Sprague-Dawley rat at 5 mg/kg, po measured upto 24 hrs by LC-MS/MS analysis; assay type: ADME, organism-based; design: dose 5 mg/kg, time < 24 hrs, route po; details: in vivo, 24 h
Summary of the method: (§2)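 Sprague–Dawley rats, n = 5, dosed at 5 mg/kg as a solution in 2% ethanol and 1% Tween 80, pH 5.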

[6] = Clearance in Sprague-Dawley rat at 5 mg/kg, po measured upto 24 hrs by LC-MS/MS analysis; assay type: ADME, organism-based; details: in vivo; summary of the method: as §2
BaF3 [7] = assay: Inhibition of JAK2/STAT signaling pathway in mouse BaF3 cells harbouring JAK2 V617F mutant assessed as reduction in JAK2 phosphorylation by Western blot analysis; assay type: cell-based; details: dose 10-1000 nM; summary of the method: as §1
[8] = Oral bioavailability in Sprague-Dawley rat at 5 mg/kg measured upto 24 hrs by LC-MS/MS analysis; assay type: ADME, organism-based; details: in vivo
Summary of the method: (§3)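 Sprague–Dawley rats, n = 5 per group, dosed at 5 mg/kg as a solution in 2% ethanol and 1% Tween 80, pH 5.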

[9] = Half life in Sprague-Dawley rat at 5 mg/kg, po measured upto 24 hrs by LC-MS/MS analysis; assay type: ADME, organism-based; details: in vivo, po, 5 mg/kg, 24 h; summary of the method: as §2
[10] = Tmax in Sprague-Dawley rat at 5 mg/kg, po measured upto 24 hrs by LC-MS/MS analysis; assay type: ADME, organism-based; details: in vivo, po, 5 mg/kg, 24 h; summary of the method: as §3
BaF3 [11] = assay: Inhibition of JAK2/STAT signaling pathway in mouse BaF3 cells harbouring JAK2 V617F mutant assessed as reduction in STAT5 phosphorylation by Western blot analysis; assay type: cell-based; details: dose 10-1000 nM; summary of the method: as §1
[12] = molecular target: Non-receptor tyrosine-protein kinase TYK2 (Homo sapiens, UniProt P29597); assay: Inhibition of TYK2 (unknown origin) in presence of Mg/ATP mixture by [gamma p33]-ATP based radiometric assay
Sequence of Non-receptor tyrosine-protein kinase TYK2 (P29597 whole entry): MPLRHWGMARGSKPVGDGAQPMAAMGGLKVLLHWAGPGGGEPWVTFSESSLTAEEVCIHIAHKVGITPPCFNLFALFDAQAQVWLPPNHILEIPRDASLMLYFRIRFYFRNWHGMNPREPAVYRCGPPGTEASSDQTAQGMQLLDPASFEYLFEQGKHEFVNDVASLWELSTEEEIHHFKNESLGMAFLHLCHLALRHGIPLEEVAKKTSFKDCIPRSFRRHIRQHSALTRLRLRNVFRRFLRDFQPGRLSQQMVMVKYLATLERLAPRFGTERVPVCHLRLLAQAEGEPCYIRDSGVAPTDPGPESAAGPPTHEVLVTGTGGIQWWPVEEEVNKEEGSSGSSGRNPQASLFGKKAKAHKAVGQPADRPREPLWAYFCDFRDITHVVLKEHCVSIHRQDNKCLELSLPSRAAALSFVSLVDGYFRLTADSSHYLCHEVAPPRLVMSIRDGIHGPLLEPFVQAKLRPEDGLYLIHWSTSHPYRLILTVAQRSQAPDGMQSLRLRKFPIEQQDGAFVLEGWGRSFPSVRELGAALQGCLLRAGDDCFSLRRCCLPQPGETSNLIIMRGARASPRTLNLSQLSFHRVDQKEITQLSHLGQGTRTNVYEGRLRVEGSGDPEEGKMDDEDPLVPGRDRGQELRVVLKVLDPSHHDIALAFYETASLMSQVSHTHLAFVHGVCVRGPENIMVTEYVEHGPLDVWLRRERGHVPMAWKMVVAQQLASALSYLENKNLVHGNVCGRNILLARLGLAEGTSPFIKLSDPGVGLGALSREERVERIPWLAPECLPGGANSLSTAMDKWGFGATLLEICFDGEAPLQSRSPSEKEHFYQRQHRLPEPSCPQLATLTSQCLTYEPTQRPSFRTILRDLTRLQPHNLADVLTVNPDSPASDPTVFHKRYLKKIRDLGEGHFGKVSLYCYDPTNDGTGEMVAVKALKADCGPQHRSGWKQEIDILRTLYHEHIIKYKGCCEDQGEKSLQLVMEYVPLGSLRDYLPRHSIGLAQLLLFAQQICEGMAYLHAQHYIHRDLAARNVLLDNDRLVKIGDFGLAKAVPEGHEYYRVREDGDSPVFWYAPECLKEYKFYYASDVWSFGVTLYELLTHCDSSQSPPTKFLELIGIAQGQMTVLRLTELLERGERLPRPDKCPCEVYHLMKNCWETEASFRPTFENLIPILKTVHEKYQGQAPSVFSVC

C=CS(=O)(=O)NCc1ccc(Nc2ncc(C)c(-c3cnn(C(C)C)c3)n2)cc1
inhibition (BaF3 [1]): Dose-Dependent Effect | inhibition [2]: Active | IC50 [3]: 273 nM | IC50 [4]: 193 nM | Cmax [5]: 121.4 ng/mL | CL [6]: 295 mL/min/kg | inhibition (BaF3 [7]): Dose-Dependent Effect | bioavailability [8]: 41.1% | t1/2 [9]: 5.2 h | Tmax [10]: 1.4 h | inhibition (BaF3 [11]): Dose-Dependent Effect | IC50 [12]: 206 nM
